This excerpt belongs to a sample that is enriched for hits.
HUVEC prolif 384 = inhibitors of HUVEC proliferation, primary screen, cell-based, 384-well. CellTiter-Glo luminescence, 72 h; active compounds read low. viability, % at 10 µM (by protocol). 1.1% of 86,000 active. AID 648, 2007;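 active = viability at or below 30%; inactive = viability above 30%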;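 note: 100% = median luminescence of DMSO-only cell control wells on each plate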
bCat KO growth = primary screen for growth suppressors in beta-catenin knockout HCT116 cells (colon tumor, human); HCT116 beta-catenin knockout viability, CellTiter-Glo, 60 h; active compounds read low; viability, % at 10 µM; 1.5% of 140,000 active; AID 818, 2007;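 active = viability at or under a set limit, the compound median less 4 SD, cut at about 6% in these data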;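 note: 0% = Hyamine 1622 control at 20 µM and 100% = untreated cell control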
Lung fibro prol = antiproliferative effect on LL 47 fibroblasts – human, LL 47 cells, CellTiter-Glo luminescence, primary screen | LL 47 human lung fibroblast viability, ATP luminescence; active compounds read low | viability, % at 10 µM | 1.1% of 85,000 active;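 active = viability at or below 50% in the single dose screen; inactive = viability above 50%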;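 note: compound exposure lasted 72 h before the ATP readout; 100% = median luminescence of untreated cell-only wells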
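Material: human lung fibroblast line LL 47, low passage; Evaluation: viability percentage against median untreated-cell control; Buffer or medium: 15% FBS in IMEM; Incubation: 72 h compound exposure at 37 °C after overnight plating; Dosing: 0.1% DMSO in all compound wells; Measured by: CellTiter-Glo luminescence.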
PTEN del growth = growth suppression of PTEN-null HCT116, primary screen, cell-based, CellTiter-Glo; HCT116 PTEN-null viability, 60 h; active compounds read low; 1.2% of 140,000 active; viability, % at 10 µM;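 active = viability at or below a set limit, 4 SD under the median of all tested compounds, cut at about 3.7% in these data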;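 note: PTEN knockout HCT116 line with beta catenin targeted HCT116 as companion control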
H69AR inhibit = proliferation blockers of H69AR lung cancer cells, primary screen, cell-based, human, 86K library; 6% of 85,000 active; H69AR lung tumor viability, ATP luminescence, 72 h; active compounds read low; AID 598, 2007; viability, % at 10 µM;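 active = viability at or below 40%; inactive = viability above 40%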;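 note: multidrug resistant small cell line overexpressing MRP-1 efflux transporter; 100% = mean luminescence of untreated control wells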
Starred values were filed as active, the others as inactive; . = no result shown.

SMILES | HUVEC prolif 384 | bCat KO growth | Lung fibro prol | PTEN del growth | H69AR inhibit
COc1cccc(Oc2cn[nH]c2-c2ccc(OC)cc2O)c1 | 50.9 | 94.0 | 94.1 | 88.0 | 8.1*
O=S(=O)(c1ccc(F)cc1)N(CCO)CC(O)Cn1c2ccccc2c2ccccc21 (stereo not drawn) | 55.2 | 84.3 | 99.1 | 76.2 | 12.6*
CCCCCn1c(=NC(=O)c2ccco2)c(C(=O)OCC)cc2c(=O)n3ccccc3nc21 | 91.5 | 77.5 | 89.2 | 75.6 | 27.0*
Cn1cnnc1SCC(=O)NN(c1ccccc1)c1ccccc1 | . | 92.3 | . | 90.0 | .
Cc1ccc(-n2c(C)cc(C3N=C(N)Nc4nc5ccccc5n43)c2C)c(C)c1 (stereo not drawn) | 16.0* | 9.3 | 72.1 | 5.0 | 32.6*
CCN(CC)S(=O)(=O)c1ccc(N2CCOCC2)c(NC(=O)CC23CC4CC(CC(Br)(C4)C2)C3)c1 | . | 86.4 | . | 94.6 | .
Cc1ccc(Nc2cc(C)nn2-c2nc(C)cc(=O)[nH]2)cc1 | 29.8* | 2.0* | 4.5* | 1.5* | 1.4*
Cc1cc(NC(=O)CSc2nc3cc4c(cc3c(=O)n2CCc2ccccc2)OCO4)no1 | 15.6* | 43.8 | 67.6 | 58.9 | 10.4*
CCc1nc(SCC(=O)N2CCCc3ccccc32)c2c(=O)n(C)c(=O)n(C)c2n1 | 91.8 | . | 85.9 | . | 80.2
CCOC(=O)c1cnc(-n2nc(C)cc2C)nc1Nc1ccc(N(C)C)cc1 | 56.3 | 9.8 | 30.0* | 10.2 | 3.0*
CCc1ccc2c(c1)[C@]1(C(=O)N2)[C@@H]2C(=O)N(Cc3ccccc3)C(=O)[C@@H]2[C@@H]2CCCN21 | 85.6 | 90.2 | 91.5 | 85.6 | 90.8
O=C1CCn2nc(-c3ccc(Cl)cc3)cc2N1 | 17.1* | 84.7 | 104.3 | 83.7 | 95.3
COc1cccc(-c2ccc(C#N)c(OC(=O)c3c(Cl)cccc3Cl)n2)c1 | 60.9 | 32.2 | 85.3 | 23.9 | 43.9
CCOC(=O)C1C(=O)C=C(c2ccc(C)cc2)CC1c1cccc([N+](=O)[O-])c1 (stereo not drawn) | . | 35.6 | . | 44.0 | .
Cn1c(CCN2CCN(c3ccc(F)cc3)CC2)nc2cc(NC(=O)c3ccco3)ccc21 | 96.3 | 94.1 | 95.1 | 89.1 | 43.9
CCOC(=O)N1CCc2c(sc3c2C(=O)NC(c2ccc(-c4ccc(Cl)cc4)o2)N3)C1 (stereo not drawn) | 89.3 | . | 53.1 | . | 30.1*
O=C(COC(=O)C1CCN(/C=C/C(=O)C(F)(F)F)CC1)Nc1cccc(F)c1 | . | 96.2 | . | 101.2 | .
Cc1ccc(NC(=O)CSc2nnc(-c3cnccn3)n2-c2ccccc2)cc1 | . | 92.1 | . | 86.0 | .
O=C(c1ccco1)N1CCN(C(=O)c2cc(-c3ccccn3)nc3ccc(Cl)cc23)CC1 | 86.2 | 74.8 | 97.6 | 81.5 | 38.4*
Cc1ccc2nc(SCc3nnc(-c4ccccc4Br)o3)[nH]c2c1 | 83.7 | 87.7 | 83.8 | 91.5 | 78.0
O=C(Nc1nnc(-c2ccccc2SCc2ccccc2F)s1)Nc1ccccc1F | 65.8 | 1.3* | 26.2* | 1.4* | 15.9*
Cc1oc2c(C)c(O)ccc2c(=O)c1-c1ccc2ccccc2n1 | . | 98.4 | . | 99.2 | .
COc1ccc2c(c1)CCc1c(C(=O)N3CC4(C)CC3CC(C)(C)C4)noc1-2 (stereo not drawn) | 85.9 | 71.5 | 96.0 | 75.8 | 35.4*
CCOC(=O)/C=c1\s/c(=C\c2c(OCC)ccc3ccccc23)c(=O)n1CC(=O)NCC1CCCO1 (stereo not drawn) | 77.9 | 68.0 | 88.8 | 64.3 | 30.1*
COc1cc(C(=O)OCC(=O)NC2CCS(=O)(=O)C2)ccc1OCc1c(C)noc1C (stereo not drawn) | . | 92.9 | . | 113.4 | .
SMILES | HUVEC prolif 384 | bCat KO growth | Lung fibro prol | PTEN del growth | H69AR inhibit
CCN(CC)S(=O)(=O)c1cccc(C(=O)N[C@H](C(=O)NCc2ccc(Cl)cc2)C(C)C)c1 | . | 78.5 | . | 79.5 | .
O=C(Nc1cccc(C(F)(F)F)c1)N1CCN(C(=O)Nc2cccc(C(F)(F)F)c2)CC1 | . | 95.5 | . | 94.0 | .
Oc1ccccc1CNc1ccc(Br)cn1 | 9.3* | 19.5 | 6.4* | 36.0 | 81.8
Cc1ccc2[nH]c3c(c2c1)CCc1cn[nH]c1-3 | 69.5 | 51.0 | 98.5 | 61.9 | 38.9*
CCCCCn1c(=N)n(CC(O)COc2ccccc2OC)c2ccccc21 (stereo not drawn) | . | 2.6* | . | 4.1 | .
C#CCCCCCCC#CCN(C)C | . | 94.1 | . | 92.4 | .
O=c1cc(Nc2ccc3c(c2)OCCO3)[nH]c(=O)n1-c1ccc(Br)cc1 | 82.6 | 27.5 | 94.9 | 46.5 | 37.4*
C=C(C)COc1ccc(-c2n[nH]c(C)c2-c2ccc(OC)cc2)c(O)c1 | 10.7* | 1.3* | 33.1* | 1.4* | 13.6*
Cc1cc(NC(=O)CCC(=O)N(CC(=O)NCC2CCCO2)c2ccc3c(c2)OCCO3)no1 (stereo not drawn) | 101.7 | 96.4 | 96.2 | 93.5 | 94.2
CCOC(=O)/C=c1\s/c(=C\c2ccc3c(c2)OCCO3)c(=O)n1CC(=O)NCC1CCCO1 (stereo not drawn) | 91.2 | 82.2 | 102.9 | 84.8 | 86.1
CCOc1ccc(CCn2c(-c3ccco3)nc3ccccc3c2=O)cc1OCC | 56.7 | 32.3 | 77.7 | 30.4 | 31.8*
CCOC(=O)C1=C(O)/C(=C/c2cn(CC(=O)NCC3CCCO3)c3ccccc23)SC1=Nc1ccc(C)cc1 (stereo not drawn) | 12* | . | 27* | . | 23*
C=C1C(C(=O)N2CCOCC2)C1C(=O)N1CCOCC1 (stereo not drawn) | 101.2 | 91.2 | 94.7 | 99.5 | 92.8
CCC/C(O)=C1\C(=O)CC(C)(C)CC1=Nc1ccc(OC)cc1OC | 59.8 | 18.7 | 57.1 | 21.6 | 21.4*
COCCn1nnnc1C(c1cc2cc(OC)ccc2[nH]c1=O)N1CCC(Cc2ccccc2)CC1 (stereo not drawn) | 96.1 | 3.0* | 105.7 | 2.7* | 3.8*
C=CCn1c(SCC(=O)Nc2ccc(C(=O)OC(C)C)cc2)nnc1-c1cccs1 | 39.3 | 96.4 | 30.1* | 74.2 | 24.9*
CS(=O)(=O)c1ccc2nc(NC(=O)CCC(=O)c3cccs3)sc2c1 | 96.4 | 79.2 | 99.8 | 81.3 | 39.6*
O=C(Oc1ccc(Cl)c2cccnc12)c1cccc([N+](=O)[O-])c1 | . | 26.2 | . | 22.5 | .
COc1cc(/C=C/c2cc(OC(C)=O)c3ccccc3n2)c(OC(C)=O)c([N+](=O)[O-])c1 | 77.0 | 91.1 | 92.8 | 89.3 | 74.8
O=C(Cn1cnc([N+](=O)[O-])c1)Nc1cc(Oc2ccc(Cl)cc2Cl)cc([N+](=O)[O-])c1 | 41.7 | 7.6 | 93.1 | 5.3 | 9.9*
O=C(CCc1nc(-c2ccccc2F)no1)Nc1ccc(Oc2ccccc2)cc1 | 32.3 | 8.9 | 60.3 | 15.1 | 29.5*
COc1ccc2nc(NC(=O)c3cc(C)oc3C)sc2c1 | 83.2 | 67.2 | 88.2 | 69.0 | 84.0
O=C(Nc1nnc(-c2ccccc2)o1)c1cc(Cl)sc1Cl | . | 86.0 | . | 87.9 | .
CCN(CC)S(=O)(=O)c1ccc2c(c1)nc(CCC(=O)Nc1ccc3c(c1)OCO3)n2CC | . | 88.7 | . | 83.0 | .
COc1ccc(Cl)cc1NC(=O)NC1CCCCC1 | 88.0 | 83.2 | 99.9 | 69.1 | 79.8
COc1ccc2c(c1)-c1nc(NC(=O)c3ccco3)sc1CC2 | 99.6 | 95.9 | 105.5 | 85.7 | 39.4*
CCOC(=O)Cn1c(-c2ccccc2)nc2ccccc2c1=O | . | 83.9 | . | 78.1 | .
COc1ccc2[nH]c(=O)c(CN(Cc3cccs3)Cc3nnnn3Cc3ccccc3)cc2c1 | 82.8 | 85.0 | 97.1 | 61.2 | 32.8*
CCOC(=O)C(C)Sc1nc(-c2cccs2)ccc1C#N (stereo not drawn) | 52.7 | 17.7 | 77.0 | 20.4 | 4.0*
Clc1ccc(CO/N=C2\CCCc3nonc32)c(Cl)c1 | . | 92.5 | . | 87.5 | .

Source: PubChem
